Here are results for ten compounds from ChEMBL document CHEMBL3580655, “Identification of a Potent Inhibitor of CREB-Mediated Gene Transcription with Efficacious in Vivo Anticancer Activity” (J Med Chem, 2015).

Molecules are shown by their SMILES. Active and inactive are the calls of the source. No cut-off for these calls is given here.

In one assay the test system is MCF7. Briefly: Antiproliferative activity against human MCF7 cells assessed as inhibition of cell growth after 72 hrs by MTT assay. Format: functional. To be noted: MCF7, 72 h. An outline of the steps:
(§1)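 Cells seeded, allowed to attach overnight, then exposed to a range of concentrations for 72 h. MTT 0.5 mg/mL in complete medium, 3 h at 37 °C, formazan dissolved in DMSO, absorbance 570 nm. Percent growth = 100×(treated−time-zero)/(medium control−time-zero). GI50 from nonlinear regression of the growth–concentration curve. Mean ± SD of at least two independent experiments in duplicate; highest concentration 100 μM.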

Another assay relates to MDA-MB-231. Briefly: Antiproliferative activity against human MDA-MB-231 cells assessed as inhibition of cell growth after 72 hrs by MTT assay. The class given is functional. The note with it: MDA-MB-231, 72 h. An outline of the steps: as §1
For the next assay, the system named is MDA-MB-468. Briefly: Antiproliferative activity against human MDA-MB-468 cells assessed as inhibition of cell growth after 72 hrs by MTT assay. To be noted: MDA-MB-468, 72 h. Format: functional. In a few lines:
as §1

Another assay relates to A549. Briefly: Antiproliferative activity against human A549 cells assessed as inhibition of cell growth after 72 hrs by MTT assay. The class given is functional. The note with it: A549, 72 h. An outline of the steps:
as §1

The nature of assay [1]: Inhibition of CREB-mediated gene transcription in human HEK293T cells transfected with pCRE-RLuc by renilla luciferase reporter assay. The class given is cell-based. To be noted: HEK-293T.
In assay [2] the target is Cellular tumor antigen p53 (Homo sapiens) (UniProt P04637). The experiment in a line: Inhibition of P53 (unknown origin) transfected in human HEK293T cells assessed as inhibition of forskolin-stimulated gene transcription after 30 mins by CRE-RLuc complementation assay. Format: cell-based. The note with it: HEK-293T. An outline of the steps:
(§2)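 HEK 293T cells transfected with the relevant plasmid combinations (VP16-CREB: VP16 activation domain fused to full-length CREB; or p53), then exposed to a range of concentrations before Renilla luciferase measurement. Activity normalized to protein concentration, expressed as RLU/μg protein.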

For assay [3] the target is unchanged. The experiment in a line: Inhibition of P53 (unknown origin) transfected in human HEK293T cells assessed as inhibition of forskolin-stimulated gene transcription at > 1 uM after 30 mins by CRE-RLuc complementation assay. The class given is cell-based. To be noted: HEK-293T. In a few lines: as §2
In the next assay the test system is HEK-293T. The experiment in a line: Inhibition of CREB-mediated gene transcription in human HEK293T cells assessed as inhibition of forskolin-stimulated Nurr1/NR4A2 transcription at 1000 nM after 1 hr by qRT-PCT analysis. Format: cell-based. In a few lines:
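HEK 293T cells exposed to a range of compound concentrations for 1 h, then DMSO or forskolin (10 μM) for 45 min. Nurr1/NR4A2 transcript level measured by qRT-PCR as relative mRNA.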

Cellular tumor antigen p53 (Homo sapiens), sequence (P04637 whole entry, looked up, the tested form may be a part): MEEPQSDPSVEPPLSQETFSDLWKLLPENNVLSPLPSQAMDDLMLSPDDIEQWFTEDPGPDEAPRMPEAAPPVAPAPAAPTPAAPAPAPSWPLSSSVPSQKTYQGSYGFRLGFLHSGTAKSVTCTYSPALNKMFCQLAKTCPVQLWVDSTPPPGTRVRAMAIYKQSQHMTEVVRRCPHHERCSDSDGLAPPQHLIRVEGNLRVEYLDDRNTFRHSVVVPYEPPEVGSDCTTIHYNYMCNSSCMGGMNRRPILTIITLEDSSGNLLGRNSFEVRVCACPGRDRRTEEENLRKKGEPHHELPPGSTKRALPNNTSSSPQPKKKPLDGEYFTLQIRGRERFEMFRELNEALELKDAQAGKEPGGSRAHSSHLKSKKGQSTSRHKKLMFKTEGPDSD

Take `NCCOc1cc2ccccc2cc1C(=O)NCCOc1cc2ccccc2cc1C(=O)Nc1ccc(Cl)cc1O`: the GI50 in the assay with MCF7 is 810 nM; in the assay on MDA-MB-231, 1210 nM; in the assay with MDA-MB-468 it was 250 nM; in the assay on A549, 1160 nM. In addition, the IC50 in assay [1] was found to be 300 nM.
`O=C(NCCCOc1cc2ccccc2cc1C(=O)Nc1ccc(Cl)cc1O)c1cc2ccccc2cc1OCCCO`: the GI50 in the assay with MCF7 came out at 29000 nM; in the assay on MDA-MB-231, 82700 nM; in the assay on MDA-MB-468, 10200 nM; in the assay with A549, 39200 nM. Further, in assay [1], half-maximal inhibition (IC50) was put at 7300 nM.
As for `NCCCOc1cc2ccccc2cc1C(=O)NCCCOc1cc2ccccc2cc1C(=O)Nc1ccc(Cl)cc1`, the concentration for 50% growth inhibition (GI50) is 1720 nM with MCF7, 1000 nM with MDA-MB-231, 1620 nM in the assay with MDA-MB-468 and 950 nM with A549. The same compound showed an IC50 in assay [1] of 4690 nM.
Consider `O=C(NCCCOc1cc2ccccc2cc1C(=O)Nc1ccc(Cl)cc1O)c1cc2ccccc2cc1OCCCN1CCOCC1`, for which the 50% growth inhibitory concentration (GI50) in the assay on MCF7 is over 100000 nM; with MDA-MB-231, over 100000 nM; in the assay on MDA-MB-468 it was 13700 nM; in the assay with A549, over 100000 nM. Also, in assay [1], the IC50 was over 50000 nM.
`NCCCOc1ccccc1C(=O)NCCCOc1cc2ccccc2cc1C(=O)Nc1ccc(Cl)cc1O`: the 50% growth inhibitory concentration (GI50) is 2660 nM in the assay on MCF7, 5820 nM with MDA-MB-231, 2320 nM in the assay on MDA-MB-468 and 2320 nM in the assay with A549. Besides, in assay [1], the midpoint of inhibition, the IC50, lay at 5300 nM.
Turning to `NCCCOc1cc2ccccc2cc1C(=O)NCCOc1cc2ccccc2cc1C(=O)Nc1ccc(Cl)cc1O`, the inhibition entry in assay [2] is “inactive”. Also, the inhibition entry in assay [3] was “Active”.
`CNCCCOc1cc2ccccc2cc1C(=O)NCCCOc1cc2ccccc2cc1C(=O)Nc1ccc(Cl)cc1O`: the GI50 turned out to be 1650 nM with MCF7, 260 nM with MDA-MB-231, 200 nM with MDA-MB-468 and 260 nM in the assay with A549. This compound showed an IC50 in assay [1] of 18500 nM.
On to `NCCCOc1cc2ccccc2cc1C(=O)NCCCOc1ccccc1C(=O)Nc1ccc(Cl)cc1O`, for which the 50% growth inhibitory concentration (GI50) came out at 2300 nM with MCF7, 4610 nM in the assay on MDA-MB-231, 1820 nM in the assay with MDA-MB-468 and 2440 nM in the assay with A549. In assay [1], this compound displayed a half-maximal inhibitory concentration (IC50) of 10000 nM.
Turning to `NCCCOc1cc2ccccc2cc1C(=O)NCCCOc1cc2ccccc2cc1C(=O)Nc1ccc(Cl)cc1O`, the concentration for 50% growth inhibition (GI50) with MCF7 is 140 nM; in the assay with MDA-MB-231 it was 370 nM; with MDA-MB-468, 220 nM; in the assay with A549, 290 nM. Further, in the assay on HEK-293T, the inhibition result is “Active”.
`NCCOc1cc2ccccc2cc1C(=O)NCCCOc1cc2ccccc2cc1C(=O)Nc1ccc(Cl)cc1O`: the GI50 was 1890 nM in the assay with MCF7, 2710 nM in the assay on MDA-MB-231, 1850 nM in the assay on MDA-MB-468 and 2170 nM in the assay with A549. Also, the IC50 in assay [1] amounted to 5230 nM.
